For seven molecules, MIC and CC50 results are on record in ChEMBL document CHEMBL4390663, “Cationic biaryl 1,2,3-triazolyl peptidomimetic amphiphiles: synthesis, antibacterial evaluation and preliminary mechanism of action studies” (Eur J Med Chem, 2019).

For one data set, the system named is Acinetobacter baumannii. In words: Antimicrobial activity against Acinetobacter baumannii ATCC 19606 incubated for 18 hrs by CLSI method. Format: functional. The conditions noted are these: ATCC 19606 = CIP 70.34 = JCM 6841, 18 h. The procedure, abridged: (§1)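 Screen run by CO-ADD: mid-log cultures in cation-adjusted MHB, 5 × 10^5 CFU/mL, compounds at up to 32 μg/mL in 1:2 serial dilutions (8 steps), final DMSO ≤0.5%, duplicate. 37 °C for 18 h without shaking; OD600 read against media-only and untreated-bacteria references. MIC = lowest concentration giving ≥80% inhibition; colistin standard.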

The subject of data set [1] is Clostridioides difficile. Kind of data set: Antibacterial activity against Clostridium difficile ATCC 700057 incubated for 48 hrs by CLSI method. Format: functional. The conditions noted are these: ATCC 700057, 48 h. The essentials: (§2)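 Broth microdilution per CLSI anaerobe method in pre-reduced (2-4 h) Brucella broth with haemin and vitamin K, 35 °C anaerobically for 48 h. Compounds from 5 mg/mL DMSO stocks, twofold dilutions in water mixed with double-strength broth; final 0.25–128 μg/mL. […] Triplicate; modal MIC read visually as lowest concentration inhibiting growth.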

Data set [2] is described as follows: Cytotoxicity against human HEK293 cells assessed as reduction in cell growth incubated for 20 hrs by resazurin dye-based fluorometric assay. The essentials:
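HEK293 cells, 5000 per well in DMEM + 10% FBS, exposed to compounds (top 32 μg/mL, 1:2 serial dilution ×8, ≤0.5% DMSO, duplicate) for 20 h at 37 °C, 5% CO2. Resazurin added (2.3 μg/mL final), 3 h further; fluorescence ex 560/em 590 nm. CC50 from sigmoidal dose-response fit against log concentration; tamoxifen standard.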
For orientation: Resazurin is reduced to fluorescent resorufin, in cell work by metabolically active cells.

The subject of data set [3] is Staphylococcus aureus. Kind of data set: Antimicrobial activity against Staphylococcus aureus ATCC 29213 incubated for 24 hrs by CLSI method. The data set is classed as functional. The conditions noted are these: ATCC 29213, 24 h. The essentials:
(§3)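 Broth microdilution per CLSI aerobic guidance in Mueller Hinton broth, ambient air, 35 °C for 24 h. DMSO stocks were diluted in water, then serially diluted with double-strength broth inoculum added, for final 0.25–128 μg/mL. […] MIC was read visually as the lowest concentration inhibiting growth; the modal value of triplicates was recorded.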

For the next data set, the system named is Klebsiella pneumoniae. In words: Antibacterial activity against Klebsiella pneumoniae 700603 incubated for 18 hrs by CLSI method. The data set is classed as functional. The conditions noted are these: Klebsiella pneumoniae, 700603, 18 h. The essentials: as §1
Data set [4] has as its system Staphylococcus aureus. Kind of data set: Antimicrobial activity against Staphylococcus aureus ATCC 43300 incubated for 18 hrs by CLSI method. The data set is classed as functional. The conditions noted are these: ATCC 43300, 18 h.
The next data set relates to Escherichia coli. In words: Antibacterial activity against Escherichia coli ATCC 25922 incubated for 18 hrs by CLSI method. Format: functional. The conditions noted are these: ATCC 25922, 18 h. The essentials:
as §1

In data set [5] the test system is Staphylococcus aureus. Kind of data set: Antibacterial activity against methicillin-resistant Staphylococcus aureus NCTC 10442 incubated for 24 hrs by CLSI method. The data set is classed as functional. The conditions noted are these: NCTC 10442, 24 h. The procedure, abridged:
as §3

In data set [6] the test system is Clostridioides difficile. In words: Antibacterial activity against Clostridium difficile NSW132 RT027 incubated for 48 hrs by CLSI method. The conditions noted are these: NSW132 RT027, 48 h. Format: functional. The essentials: as §2
Another data set concerns Enterococcus faecalis. In words: Antibacterial activity against Enterococcus faecalis ATCC 29212 incubated for 24 hrs by CLSI method. The data set is classed as functional. The conditions noted are these: ATCC 29212, 24 h.
In another data set the test system is Streptococcus pneumoniae. In words: Antibacterial activity against Streptococcus pneumoniae ATCC 49619 incubated for 24 hrs by CLSI method. The data set is classed as functional. The conditions noted are these: ATCC 49619, 24 h. The essentials:
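CLSI broth microdilution in MHB with 2.5% lysed horse blood, 5% CO2, 35 °C, 24 h. Compounds from 5 mg/mL DMSO stocks diluted in water plus double-strength broth; final 0.25–128 μg/mL. […] Triplicate; modal MIC read visually as lowest growth-inhibiting concentration.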

In a further data set the test system is Pseudomonas aeruginosa. In words: Antimicrobial activity against Pseudomonas aeruginosa ATCC 27853 incubated for 18 hrs by CLSI method. Format: functional. The conditions noted are these: ATCC 27853, 18 h. The procedure, abridged: as §1

The MIC is the lowest concentration found to suppress growth. Read a high MIC as a less susceptible organism. In general, CC50 refers to the concentration that lowers cell viability or growth by half. Turning to `CC(C)CCOc1ccccc1-c1ccccc1OCc1cn(C[C@@H](CCCCN)NC(=O)OCc2ccccc2)nn1.Cl`, the minimum inhibitory concentration (MIC) against Acinetobacter baumannii was 32 µg/mL; against Clostridioides difficile [1] it was 8 µg/mL; in the data set with Staphylococcus aureus [3] it was 16 µg/mL; in the data set with Klebsiella pneumoniae it was over 32 µg/mL; with Staphylococcus aureus [4], 16 µg/mL; in the data set with Escherichia coli it was 32 µg/mL. In addition, the MIC against Staphylococcus aureus [5] was 16 µg/mL; in the data set on Clostridioides difficile [6], 32 µg/mL; against Enterococcus faecalis, 16 µg/mL; against Streptococcus pneumoniae, 32 µg/mL; in the data set with Pseudomonas aeruginosa, 32 µg/mL. The cytotoxic concentration (CC50) at 20 h in data set [2] was 4.7 µg/mL.

Turning to `CC(C)CCOc1ccccc1-c1ccccc1OCc1cn(C[C@@H](CCCNC(=N)N)NC(=O)[C@@H](CCCCN)N=[N+]=[N-])nn1.Cl.Cl`, the MIC amounted to 16 µg/mL against Acinetobacter baumannii; 64 µg/mL against Clostridioides difficile [1]; 16 µg/mL in the data set on Staphylococcus aureus [3]; 32 µg/mL in the data set with Klebsiella pneumoniae; 8 µg/mL with Staphylococcus aureus [4]; 16 µg/mL against Escherichia coli. In addition, the MIC against Staphylococcus aureus [5] is 16 µg/mL; against Clostridioides difficile [6], 32 µg/mL; in the data set on Enterococcus faecalis, 16 µg/mL; against Streptococcus pneumoniae it was 8 µg/mL; with Pseudomonas aeruginosa, 32 µg/mL. In data set [2], the half-maximal cytotoxic concentration (CC50) at 20 h was over 32 µg/mL.

Regarding `CC(C)CCOc1ccccc1-c1ccccc1OCc1cn(C[C@@H](CCCCN)NC(=O)[C@@H](CCCNC(=N)N)n2cc(Cc3ccccc3)nn2)nn1.Cl.Cl`, the MIC in the data set with Acinetobacter baumannii was 8 µg/mL; against Clostridioides difficile [1], 16 µg/mL; in the data set with Staphylococcus aureus [3], 8 µg/mL; against Klebsiella pneumoniae, 16 µg/mL; against Staphylococcus aureus [4], 4 µg/mL; with Escherichia coli, 16 µg/mL. The MIC is 8 µg/mL in the data set with Staphylococcus aureus [5]; 16 µg/mL in the data set on Clostridioides difficile [6]; 16 µg/mL against Enterococcus faecalis; 4 µg/mL in the data set with Streptococcus pneumoniae; 16 µg/mL in the data set on Pseudomonas aeruginosa. In addition, the half-maximal cytotoxic concentration (CC50) at 20 h in [2] was determined as 21.9 µg/mL.

For the molecule `CC(C)CCOc1ccc2ccccc2c1-c1c(OCc2cn(C[C@@H](CCCCN)NC(=O)[C@@H](CCCNC(=N)N)n3cc(CCc4ccccc4)nn3)nn2)ccc2ccccc12.Cl.Cl`, the minimal inhibitory concentration (MIC) in the data set with Acinetobacter baumannii is 32 µg/mL; in the data set on Clostridioides difficile [1] it was 16 µg/mL; against Staphylococcus aureus [3], 4 µg/mL; in the data set on Klebsiella pneumoniae, over 32 µg/mL; in the data set with Staphylococcus aureus [4] it was 4 µg/mL; in the data set with Escherichia coli, over 32 µg/mL. Moreover, the minimal inhibitory concentration (MIC) is 4 µg/mL against Staphylococcus aureus [5]; 16 µg/mL in the data set on Clostridioides difficile [6]; 4 µg/mL in the data set on Enterococcus faecalis; 4 µg/mL against Streptococcus pneumoniae; 32 µg/mL in the data set on Pseudomonas aeruginosa. In data set [2], the CC50 at 20 h is over 32 µg/mL.

Regarding `CC(C)CCOc1ccc2ccccc2c1-c1c(OCc2cn(C[C@@H](CCCCN)NC(=O)Cc3ccccc3)nn2)ccc2ccccc12.Cl`, the MIC against Acinetobacter baumannii is over 32 µg/mL; against Clostridioides difficile [1] it was 16 µg/mL; against Staphylococcus aureus [3], 8 µg/mL; in the data set with Klebsiella pneumoniae, over 32 µg/mL; in the data set on Staphylococcus aureus [4], 8 µg/mL; against Escherichia coli, over 32 µg/mL. Besides, the MIC is 8 µg/mL in the data set on Staphylococcus aureus [5]; 32 µg/mL with Clostridioides difficile [6]; 8 µg/mL in the data set on Enterococcus faecalis; 32 µg/mL against Streptococcus pneumoniae; over 32 µg/mL against Pseudomonas aeruginosa. Also, the CC50 at 20 h in [2] stood at 8.6 µg/mL.

In the case of `CC(C)CCOc1ccccc1-c1ccccc1OCc1cn(C[C@@H](CCCCN)NC(=O)Cc2ccccc2)nn1.Cl`, the MIC against Acinetobacter baumannii is 32 µg/mL; against Clostridioides difficile [1] it was 32 µg/mL; against Staphylococcus aureus [3], 8 µg/mL; in the data set on Klebsiella pneumoniae, over 32 µg/mL; with Staphylococcus aureus [4], 16 µg/mL; against Escherichia coli it was over 32 µg/mL. Further, the minimum inhibitory concentration (MIC) with Staphylococcus aureus [5] was found to be 8 µg/mL; against Clostridioides difficile [6] it was 32 µg/mL; in the data set on Enterococcus faecalis, 8 µg/mL; with Streptococcus pneumoniae, 8 µg/mL; in the data set on Pseudomonas aeruginosa, 32 µg/mL. Also, the half-maximal cytotoxic concentration (CC50) at 20 h in data set [2] stood at 14.2 µg/mL.

In the case of `CC(C)CCOc1ccccc1-c1ccccc1OCc1cn(C[C@@H](CCCNC(=N)N)NC(=O)CCc2ccccc2)nn1.Cl`, the minimal inhibitory concentration (MIC) was over 32 µg/mL against Acinetobacter baumannii; 128 µg/mL in the data set on Clostridioides difficile [1]; 16 µg/mL against Staphylococcus aureus [3]; over 32 µg/mL against Klebsiella pneumoniae; 16 µg/mL against Staphylococcus aureus [4]; over 32 µg/mL in the data set with Escherichia coli. Further, the MIC is 16 µg/mL in the data set on Staphylococcus aureus [5]; 16 µg/mL in the data set on Clostridioides difficile [6]; 16 µg/mL in the data set on Enterococcus faecalis; 32 µg/mL against Streptococcus pneumoniae; over 32 µg/mL in the data set on Pseudomonas aeruginosa. Also, in [2], the CC50 at 20 h is over 32 µg/mL.
